Data on 43 compounds can be found in ChEMBL document CHEMBL1122166, “Beta-adrenergic blocking agents. 22. 1-Phenoxy-3-[[(substituted-amido) alkyl]amino]-2-propanols” (J Med Chem, 1982).

The target in assay [1] is T1, Adrenergic receptor beta (Homo sapiens) (UniProt P08588+P07550+P13945). In words: In vivo beta adrenergic receptor blocking potency was determined by inhibition of depressor response produced by isoproterenol (0.2 mg/kg iv) in cat preparation. It is filed as functional, organism-based. In short, it runs like this:
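Test agent infused over 30 min at three to five dose levels against a submaximal isoproterenol challenge (0.2 μg/kg iv). The percent blockade of the isoproterenol vasodepressor response was estimated at the dose level derived from the tachycardia inhibition estimate.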

Assay [2] has as its target T1, Adrenergic receptor beta (Homo sapiens). The assay can be described thus: In vivo beta adrenergic receptor blocking potency was determined by inhibition of tachycardia produced by isoproterenol (0.2 mg/kg iv) in cat preparation. Type of assay: functional, organism-based. The procedure, abridged:
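Test agent infused over 30 min at three to five dose levels. Challenge was a submaximal isoproterenol dose (0.2 μg/kg iv). Mean log values were taken from two or three tests, with standard errors of the means.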

For assay [3] the target is unchanged. The assay can be described thus: In vivo beta adrenergic receptor blocking potency was determined by inhibition of tachycardia produced by isoproterenol (0.2 µg/kg iv) in cat preparation. The note with it: Felis catus; target entry is the homologue from another species.
Setting [4] is: Felis catus; target entry is the homologue from another species; in the assay text read “0.2 µg/kg iv” for “0.2 mg/kg iv”.
The mark [5] stands for this setting: Felis catus; in the assay text read “0.2 µg/kg iv” for “0.2 mg/kg iv”; target entry is the homologue from another species.

As a reminder, the inhibition is how much of the control response was suppressed. Read a high inhibition as a response far below the control. In general, ED50 refers to the midpoint of the dose-response relation. `CCCCCC(=O)NCCNCC(O)COc1ccccc1` (stereo unspecified) displayed an inhibition in assay [1] (setting [4]) of 0%. In assay [2] (setting [5]), this compound showed an ED50 of 0.159 mg/kg.

For `O=C(NCCNCC(O)COc1ccccc1)NC1CCCCC1` (stereo unspecified), in assay [1] (setting [4]), the inhibition stood at 6%. Moreover, the ED50 in assay [3] came out at 0.282 mg/kg.

In assay [1] (setting [5]), `O=C(NCCNCC(O)COc1ccccc1)C1CC1` (stereo unspecified) had an inhibition of 0%. Further, it took a dose of 0.022 mg/kg to reach the 50% effect level in assay [2] (setting [4]) (ED50).

In the case of `CC(CNC(=O)Cc1ccccc1Cl)NCC(O)COc1ccccc1[N+](=O)[O-]` (stereo unspecified), in assay [1] (setting [5]), the inhibition was 34%. The same compound gave an ED50 in assay [2] (setting [4]) of 0.007 mg/kg.

Take `CNC(=O)NCCNCC(O)COc1ccccc1C#N` (stereo unspecified): the inhibition in assay [1] (setting [5]) was found to be 18%. This compound also had an ED50 in assay [2] (setting [5]) of 0.044 mg/kg.

`CC(=O)NCCNCC(O)COc1ccccc1` (stereo unspecified) showed an inhibition in assay [1] (setting [5]) of 7%. This compound showed an ED50 in assay [2] (setting [5]) of 0.015 mg/kg.

Turning to `CC(C)C(=O)NCCNCC(O)COc1ccccc1[N+](=O)[O-]` (stereo unspecified), in assay [1] (setting [4]), the inhibition was determined as 5%. Further, in assay [2] (setting [4]), it took a dose of 0.006 mg/kg to reach the 50% effect level (ED50).

Compound `O=C(NCCNCC(O)COc1ccccc1)c1cc(O)ccc1O` (stereo unspecified) returned an inhibition in assay [1] (setting [5]) of 0%. In addition, in assay [2] (setting [5]), the 50% effect level (ED50) was put at a dose of 0.616 mg/kg.

In assay [1] (setting [4]), `CC(=O)NCCCCCCNCC(O)COc1ccccc1` (stereo unspecified) came in with an inhibition of 16%. In addition, the 50% effect level in assay [2] (setting [4]) (ED50) was put at a dose of 0.044 mg/kg.

For `C=CCOc1ccccc1OCC(O)CNCCNC(=O)Nc1ccccc1` (stereo unspecified), the inhibition in assay [1] (setting [4]) stood at 24%. The compound further displayed an ED50 in assay [2] (setting [4]) of 0.037 mg/kg.

`CCCCCCCCC(=O)NCCNCC(O)COc1ccccc1` (stereo unspecified) showed an inhibition in assay [1] (setting [4]) of 3%. Moreover, in assay [2] (setting [5]), the 50% effect level (ED50) was put at a dose of 0.84 mg/kg.

In turn, `CC(C)S(=O)(=O)NCCNCC(O)COc1ccccc1` (stereo unspecified) returned an inhibition in assay [1] (setting [4]) of 9%. Besides, the 50% effect level in assay [2] (setting [5]) (ED50) was put at a dose of 0.008 mg/kg.

In the case of `CCCCNC(=O)NCCNCC(O)COc1ccccc1C#N` (stereo unspecified), the inhibition in assay [1] (setting [5]) turned out to be 0%. For the same compound, it took a dose of 0.304 mg/kg to reach the 50% effect level in assay [2] (setting [5]) (ED50).

In assay [1] (setting [5]), `C=CCNC(=O)NCCNCC(O)COc1ccccc1` (stereo unspecified) displayed an inhibition of 5%. In assay [2] (setting [4]), this compound had an ED50 of 0.024 mg/kg.

`CC(C)NC(=O)NCCNCC(O)COc1ccccc1` (stereo unspecified) came in with an inhibition in assay [1] (setting [4]) of 0%. Besides, the ED50 in assay [2] (setting [5]) worked out at 0.099 mg/kg.

`O=C(NCCNCC(O)COc1ccccc1)c1ccc(O)c(O)c1` (stereo unspecified) returned an inhibition in assay [1] (setting [4]) of 0%. Moreover, in assay [2] (setting [4]), the ED50 stood at 0.014 mg/kg.

As to `CC(C)(OC(=O)NCCNCC(O)COc1ccccc1)c1ccc(Cl)cc1` (stereo unspecified), in assay [1] (setting [5]), the inhibition was 25%. Further, the ED50 in assay [2] (setting [5]) amounted to 0.078 mg/kg.

With `CC(CNC(=O)Cc1ccccc1)NCC(O)COc1ccccc1` (stereo unspecified), in assay [1] (setting [4]), the inhibition amounted to 0%. In addition, in assay [2] (setting [5]), the ED50 was found to be 0.003 mg/kg.

`N#Cc1ccccc1OCC(O)CNCCNC(N)=O` (stereo unspecified) came in with an inhibition in assay [1] (setting [4]) of 21%. The compound also gave an ED50 in assay [2] (setting [5]) of 0.06 mg/kg.

The compound `COCC(=O)NCCNCC(O)COc1ccccc1` (stereo unspecified) returned an inhibition in assay [1] (setting [5]) of 0%. For the same compound, the ED50 in assay [2] (setting [5]) was 0.016 mg/kg.

In turn, `CC(C)(CNC(=O)Cc1ccccc1)NCC(O)COc1ccccc1` (stereo unspecified) came in with an inhibition in assay [1] (setting [4]) of 0%. The compound also showed an ED50 in assay [2] (setting [5]) of 0.011 mg/kg.

For the compound `CCCCNC(=O)NCCNCC(O)COc1ccccc1` (stereo unspecified), in assay [1] (setting [5]), the inhibition stood at 8%. Besides, in assay [2] (setting [4]), the 50% effective dose (ED50) amounted to 0.022 mg/kg.

In turn, `O=C(NCCNCC(O)COc1ccccc1[N+](=O)[O-])Nc1ccccc1` (stereo unspecified) came in with an inhibition in assay [1] (setting [5]) of 14%. Besides, in assay [2] (setting [5]), the ED50 is 0.052 mg/kg.

Take `O=C(NCCNCC(O)COc1ccccc1)c1ccccc1Cl` (stereo unspecified): the inhibition in assay [1] (setting [5]) came to 0%. The compound also gave an ED50 in assay [2] (setting [5]) of 0.161 mg/kg.

In assay [1] (setting [4]), `CCNC(=O)NCCNCC(O)COc1ccccc1` (stereo unspecified) showed an inhibition of 0%. The compound also returned an ED50 in assay [2] (setting [4]) of 0.024 mg/kg.

Consider `CC(C)(C)C(=O)NCCNCC(O)COc1ccccc1[N+](=O)[O-]` (stereo unspecified), for which the inhibition in assay [1] (setting [4]) turned out to be 25%. The same compound displayed an ED50 in assay [2] (setting [5]) of 0.011 mg/kg.

On to `O=C(COc1ccccc1)NCCNCC(O)COc1ccccc1` (stereo unspecified), for which, in assay [1] (setting [4]), the inhibition amounted to 0%. In assay [2] (setting [5]), the 50% effective dose (ED50) was found to be 0.038 mg/kg.

The compound `CC(C)NC(=O)NCCNCC(O)COc1ccccc1C#N` (stereo unspecified) came in with an inhibition in assay [1] (setting [4]) of 0%. Also, it took a dose of 0.168 mg/kg to reach the 50% effect level in assay [2] (setting [4]) (ED50).

`CC(CNC(=O)C(C)C)NCC(O)COc1ccccc1` (stereo unspecified) had an inhibition in assay [1] (setting [4]) of 37%. Also, in assay [2] (setting [5]), it took a dose of 0.005 mg/kg to reach the 50% effect level (ED50).

Compound `CN(C)c1ccccc1C(=O)NCCNCC(O)COc1ccccc1` (stereo unspecified) registered an inhibition in assay [1] (setting [5]) of 0%. Further, the 50% effective dose (ED50) in assay [2] (setting [4]) came to 0.465 mg/kg.

Compound `CC(C)C(=O)NCC(C)(C)NCC(O)COc1ccccc1` (stereo unspecified) had an inhibition in assay [1] (setting [4]) of 0%. The 50% effect level in assay [2] (setting [4]) (ED50) was put at a dose of 0.003 mg/kg.

`O=C(NCCNCC(O)COc1ccccc1Cl)Nc1ccccc1` (stereo unspecified) registered an inhibition in assay [1] (setting [5]) of 4%. In assay [2] (setting [4]), this compound came in with an ED50 of 0.037 mg/kg.

In assay [1] (setting [5]), `O=C(Cc1ccccc1)NCCNCC(O)COc1ccccc1` (stereo unspecified) returned an inhibition of 0%. The same compound returned an ED50 in assay [2] (setting [5]) of 0.029 mg/kg.

Regarding `CS(=O)(=O)NCCNCC(O)COc1ccccc1` (stereo unspecified), in assay [1] (setting [5]), the inhibition worked out at 0%. The 50% effect level in assay [2] (setting [5]) (ED50) was put at a dose of 0.039 mg/kg.

`NC(=O)NCCNCC(O)COc1ccccc1` (stereo unspecified) showed an inhibition in assay [1] (setting [5]) of 0%. Further, it took a dose of 0.012 mg/kg to reach the 50% effect level in assay [2] (setting [5]) (ED50).

For `CCCCCC(=O)NCC(C)NCC(O)COc1ccccc1` (stereo unspecified), the inhibition in assay [1] (setting [5]) was 0%. The compound further had an ED50 in assay [2] (setting [5]) of 0.005 mg/kg.

The compound `C=CCOc1ccccc1OCC(O)CNC(C)CNC(=O)Cc1ccccc1` (stereo unspecified) had an inhibition in assay [1] (setting [4]) of 30%. This compound showed an ED50 in assay [2] (setting [4]) of 0.019 mg/kg.

Take `O=C(Cc1ccc(Cl)cc1)NCCNCC(O)COc1ccccc1` (stereo unspecified): the inhibition in assay [1] (setting [4]) stood at 8%. Also, in assay [2] (setting [5]), the ED50 worked out at 0.017 mg/kg.

The compound `O=C(NCCNCC(O)COc1ccccc1)C1CCCCC1` (stereo unspecified) showed an inhibition in assay [1] (setting [5]) of 0%. Moreover, the 50% effect level in assay [2] (setting [4]) (ED50) was put at a dose of 0.02 mg/kg.

Turning to `CC(C)C(=O)NCCCNCC(O)COc1ccccc1` (stereo unspecified), in assay [1] (setting [5]), the inhibition turned out to be 0%. Besides, it took a dose of 0.21 mg/kg to reach the 50% effect level in assay [3] (ED50).

In assay [1] (setting [5]), `CC(CNC(=O)Cc1ccccc1)NCC(O)COc1ccccc1C#N` (stereo unspecified) gave an inhibition of 10%. This compound also displayed an ED50 in assay [2] (setting [5]) of 0.004 mg/kg.

As to `N#Cc1ccccc1OCC(O)CNCCNC(=O)Nc1ccccc1[N+](=O)[O-]` (stereo unspecified), the inhibition in assay [1] (setting [5]) amounted to 11%. Moreover, in assay [2] (setting [5]), it took a dose of 0.097 mg/kg to reach the 50% effect level (ED50).

Take `Cc1c(N)cc(S(=O)(=O)NCCNCC(O)COc2ccccc2)cc1[N+](=O)[O-]` (stereo unspecified): the inhibition in assay [1] (setting [5]) is 34%. For the same compound, the ED50 in assay [3] worked out at 0.217 mg/kg.
